This note sets out measurements from ChEMBL document CHEMBL1125356, “Synthesis and evaluation of novel spermidine derivatives as targeted cancer chemotherapeutic agents” (J Med Chem, 1992).

Test [1] deals with B16. Put plainly: The compound was tested for inhibition of B16-BL6 melanoma cells growing in culture with 0.25 mM DFMO. The format is functional, cell-based. The settings on record: Mus musculus.
For test [2], the system named is B16. Put plainly: The compound was tested for inhibition of B16-BL6 melanoma cells growing in culture. The settings on record: Mus musculus. The class given is functional, cell-based.
For test [3], the system named is B16. Put plainly: The compound was tested in vitro for inhibition of cell growth on the B16-BL6 melanoma cells at 0.0(mM)conc. The class given is functional, Mus musculus.
Test [4] relates to B16. The test is described as follows: The compound was tested in vitro for inhibition of cell growth on the B16-BL6 melanoma cells at 0.1(mM)conc. The format is functional, Mus musculus.
The subject of test [5] is B16. Put plainly: The compound was tested in vitro for inhibition of cell growth on the B16-BL6 melanoma cells at 0.25(mM)conc. The format is functional, Mus musculus.
Test [6] deals with B16. The test is described as follows: The compound was tested in vitro for inhibition of cell growth on the B16-BL6 melanoma cells at 0.5(mM)conc. The format is functional, Mus musculus.
Test [7] concerns B16. The test is described as follows: The compound was tested in vitro for inhibition of cell growth on the B16-BL6 melanoma cells at 0.75(mM)conc. The format is functional, Mus musculus.
Test [8] deals with B16. Put plainly: The compound was tested in vitro for inhibition of cell growth on the B16-BL6 melanoma cells at 1.0(mM)conc. The class given is functional, Mus musculus.
Test [9] has as its system B16. The test is described as follows: The compound was tested on [3H]spermidine uptake into BL6 cells at 0.5(mM)conc. The format is functional, Mus musculus. An outline of the steps: (§1)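 B16-BL6 melanoma cells were grown in DMEM with 10% heat-inactivated FBS, pyruvate, nonessential amino acids, glutamine, vitamins and 5 μg/mL insulin at […] in 5% CO2. They were pretreated with DFMO at 0–1.0 mM, then [3H]spermidine uptake was read as cpm per million cells. Values are mean ± SEM, compared by Duncan's and LSD tests.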

In test [10] the test system is B16. Put plainly: The compound was tested on [3H]-spermidine uptake into BL6 cells at 0.75(mM)conc. The class given is functional, Mus musculus. In a few lines: as §1
The subject of test [11] is B16. The test is described as follows: The compound was tested on [3H]spermidine uptake into BL6 cells at 1.0(mM)conc. The format is functional, Mus musculus. In a few lines:
as §1

The subject of test [12] is B16. The test is described as follows: The compound was tested on spermidine content of the cells at 0.1(mM)conc. The class given is functional, Mus musculus. In a few lines: (§2)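 B16-BL6 cells were cultured in supplemented DMEM and pretreated with DFMO at 0–1.0 mM. Cells were PBS-washed and pelleted, then extracted in 0.3 M perchloric acid with 1,6-hexanediamine internal standard (10 nmol per million cells). Extracts were benzoylated before the column and run by reversed-phase HPLC on a C8 cartridge at ambient temperature, 1.5 mL/min. Quantitation used a 0.05–10 nmol/mL standard curve.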

Test [13] has as its system B16. The test is described as follows: The compound was tested on spermidine content of the cells at 0.25(mM)conc. The class given is functional, Mus musculus. An outline of the steps: as §2
For test [14], the system named is B16. The test is described as follows: The compound was tested on spermidine content of the cells at 0.5 mM) conc. The format is functional, Mus musculus. An outline of the steps:
as §2

The subject of test [15] is B16. The test is described as follows: The compound was tested on spermidine content of the cells at 0.75(mM)conc. The format is functional, Mus musculus. In a few lines: as §2
Test [16] concerns B16. Put plainly: The compound was tested on spermidine content of the cells at 1.0(mM)conc. The class given is functional, Mus musculus. In a few lines: as §2
For test [17], the system named is B16. Put plainly: The compound was tested on [3H]spermidine uptake into BL6 cells at 0.0(mM)conc. The format is functional, Mus musculus. In a few lines:
as §1

The test system of test [18] is B16. The test is described as follows: The compound was tested on [3H]-spermidine uptake into BL6 cells at 0.1(mM)conc. The format is functional, Mus musculus. An outline of the steps:
as §1

For test [19], the system named is B16. Put plainly: The compound was tested on spermidine content of the cells at 0.0(mM)conc. The class given is functional, Mus musculus. In a few lines:
as §2

The subject of test [20] is B16. The test is described as follows: The compound was tested on [3H]spermidine uptake into BL6 cells at 0.25(mM)conc. The class given is functional, Mus musculus. In a few lines: as §1

In the case of `O=C(O)CCCc1ccc(N(CCCl)CCCl)cc1` [CHLORAMBUCIL], the figures for the IC50 in test [1] and in test [2] were 280 µM and 220 µM, respectively.
For `CC(=O)NCCc1ccc(O)c(O)c1`, the values for the IC50 in [1] and in test [2] were 2060 µM and 1220 µM, respectively.
Take `NCCCC(N)(C(=O)O)C(F)F` (stereo unspecified) [EFLORNITHINE]: the Cell growth is recorded as 2430000 number of cells ml-1 in test [3]; 2180000 number of cells ml-1 in test [4]; 1940000 number of cells ml-1 in [5]; 1090000 number of cells ml-1 in [6]; 1330000 number of cells ml-1 in test [7]; 1480000 number of cells ml-1 in [8]. Moreover, the cpm/million cells was 214540 in test [9]; 226404 in [10]; 250160 in test [11]; 146600 in [17]; 221610 in test [18]; 219910 in [20]. For the same compound, the Spermidine concentration was 0.6 nM (10e6*cells)-1 in [12]; 0.34 nM (10e6*cells)-1 in test [13]; 0.55 nM (10e6*cells)-1 in [14]; 0.52 nM (10e6*cells)-1 in test [15]; 0.35 nM (10e6*cells)-1 in [16]; 2.07 nM (10e6*cells)-1 in test [19].
Regarding `NCCCNC(CCCN)C(=O)NCCc1ccc(N(CCCl)CCCl)cc1` (stereo unspecified), the results for the IC50 in test [1] and in test [2] were 512 µM and 333 µM, respectively.
Taken in the same sequence, the figures for `NCCCNC(CCCN)C(=O)NCCc1ccc(O)c(O)c1` (stereo unspecified) were 1310 µM and 1230 µM.
